Measurements published in the RNAGym collection of RNA variant scans (doi:10.1038/nmeth.2970).

B1: NELF-E aptamer (parent)
chain: CCCAACGACUGCCGAGCGAGAUUACGCUUGAGCGCCCCACUGAGGAUGCCCACGGGCGAUUGGGGCACGG

Variants of: B1
Test: HiTS-RAP
Conditions: with NELF-E (Drosophila)
How it was run: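 Aptamer DNA templates bearing a T7 promoter and a ter site were sequenced on an Illumina GAIIx flowcell. T7 RNA polymerase then transcribed them in situ, and GST-Tus halted transcription over 30 minutes at 37°C. After a 30-minute room-temperature equilibration with NELF-E-mOrange at 0.064 to 1000 nM in HEPES binding buffer, clusters were imaged, using only the first binding curve. Intensities normalised to sequencing intensity were averaged per sequence and fitted with weighted Hill fits to give Kd, retaining only fits whose variance stayed under 1,000,000.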

Variant | Kd [nM]
A5G G11A | 6.61
A5G G11U | 6.9
A5G G14A | 6.54
A5G G14U | 6.38
A5G G16A | 6.56
A5G G16U | 7.42
A5G G18A | 5.15
A5G G18U | 6.11
A5G G20A | 6.58
A5G G20U | 6.78
A5G G26A | 5.29
A5G G26U | 7.39
A5G G30A | 5.43
A5G G34A | 5.89
A5G G42A | 27.1
A5G G45A | 21.9
A5G G45U | 7.32
A5G G48A | 12.6
A5G G54A | 12.9
A5G G55A | 11.2
A5G G55U | 7.72
A5G G56A | 11.2
A5G G56U | 7.96
A5G G62A | 13.5

Variant | Kd [nM]
A5G G63A | 14.1
A5G G63U | 12.1
A5G G64A | 8.07
A5G G65U | 6.76
A5G U10A | 4.67
A5G U10C | 4.79
A5G U10G | 5.47
A5G U22C | 5.45
A5G U22G | 5.89
A5G U23A | 5.47
A5G U23C | 5.22
A5G U23G | 6.21
A5G U28C | 10.2
A5G U28G | 7.79
A5G U29A | 6.04
A5G U29C | 6.65
A5G U29G | 6.19
A5G U41A | 25
A5G U41C | 84.9
A5G U41G | 6.23
A5G U47G | 7.6
A5G U60C | 11.3
A5G U61A | 37.8
A5G U61C | 64.6

Variant | Kd [nM]
A5U | 5.66
A5U A8C | 8.3
A5U A8G | 6.23
A5U A8U | 6.78
A5U A15G | 5.49
A5U A15U | 6.62
A5U A19G | 7.47
A5U A19U | 6
A5U A21G | 7.74
A5U A21U | 6.61
A5U A24G | 6.39
A5U A24U | 6.21
A5U A31G | 7.03
A5U A39G | 8.51
A5U A39U | 29.7
A5U A43G | 15.1
A5U A43U | 99.1
A5U A46G | 34.6
A5U A52G | 7.25
A5U A52U | 18.4
A5U A59G | 81.5
A5U A67G | 6.53
A5U A67U | 7.25
A5U C6A | 7.45

Variant | Kd [nM]
A5U C6G | 5.7
A5U C6U | 4.75
A5U C9G | 6.45
A5U C9U | 6.47
A5U C12G | 6.84
A5U C12U | 6.37
A5U C13G | 5.56
A5U C13U | 7.12
A5U C17G | 6.36
A5U C17U | 6.66
A5U C25G | 6.13
A5U C37A | 14.8
A5U C38U | 10.6
A5U C50U | 15
A5U C53U | 4.46
A5U C57U | 6.5
A5U C66U | 4.52
A5U G7A | 6.51
A5U G7U | 6.92
A5U G11A | 7.76
A5U G11U | 6.52
A5U G14A | 6.18
A5U G14U | 6.34
A5U G16A | 8.1

Variant | Kd [nM]
A5U G16U | 6.86
A5U G18A | 5.46
A5U G20A | 6.68
A5U G20U | 7.83
A5U G32A | 4.34
A5U G34A | 5.54
A5U G42A | 67.8
A5U G54A | 13.9
A5U G55A | 7.03
A5U G55U | 8.79
A5U G56A | 7.71
A5U G56U | 6.51
A5U G63A | 9.5
A5U G63U | 15.8
A5U G64A | 8.76
A5U G65A | 6.8
A5U G65U | 8.58
A5U U10A | 7.7
A5U U10C | 4.96
A5U U10G | 5.49
A5U U22C | 5.1
A5U U22G | 6.13
A5U U23A | 5.58
A5U U23G | 6.01

Variant | Kd [nM]
A5U U28C | 7.9
A5U U28G | 7.17
A5U U29A | 5.62
A5U U29C | 8.32
A5U U29G | 5.91
A5U U41A | 80.9
A5U U41G | 6.01
A5U U47A | 10.5
A5U U47G | 7.11
A5U U61A | 41.2
A5U U61C | 85.8
C6A | 6.13
C6A A8U | 7.06
C6A A24G | 7.36
C6A C9G | 7.55
C6A C12G | 6.54
C6A C13G | 5.49
C6A C17G | 7.95
C6A G7U | 6.56
C6A G11U | 6.57
C6A U10G | 5.78
C6A U22G | 7.16
C6A U23G | 7.03
C6A U29G | 6.91

Variant | Kd [nM]
C6G | 4.75
C6G A8C | 6.37
C6G A8G | 5.5
C6G A8U | 5.7
C6G A15G | 5.46
C6G A15U | 6.24
C6G A19G | 5.53
C6G A19U | 5.95
C6G A21G | 5.74
C6G A21U | 5.06
C6G A24G | 5.79
C6G A24U | 8.62
C6G A31G | 6.87
C6G A31U | 5.5
C6G A39C | 24
C6G A39G | 9.71
C6G A39U | 28.8
C6G A43G | 34.4
C6G A43U | 87.2
C6G A46G | 40.5
C6G A46U | 56.8
C6G A52G | 4.45
C6G A52U | 16.1
